This is one part of a sample in which hits are shown more often than they occur.
DTT redox prof: compounds producing H2O2 with reducing agent – biochemical, NIH compound library profiling, artefact control for MLSCN library redox annotation, primary screen | DTT-dependent redox cycling H2O2, phenol red/HRP absorbance; 100% = 100 µM peroxide control, 0% = buffer | activation, % at 10 µM | 200,000 compounds, 0.03% hits | AID 878;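 active = activation of at least 50% relative to the plate's high and low controls in the primary single-dose screen; inactive = activation below 50%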;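 also: compound incubated with DTT at 0.8 mM final as the reducing agent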
MPTP inh: blocks calcium-induced mitochondrial swelling; isolated mouse mitochondria, Ca2+ swelling absorbance, 30 min; inhibition, % at 10 µM; 360,000 compounds, 1.4% hits; AID 602449;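 active = inhibition of 50% or more, scaled per plate between neutral and stimulator controls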;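 also: 0% = DMSO wells given calcium and 100% = 1 mM EGTA wells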
T cruzi repl: T. cruzi replication inhibition; T. cruzi beta-gal in NIH3T3, luminescence, 90 h; inhibition, % (no concentration beside the values); 300,000 compounds, 1.4% hits;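 active = mean inhibition across valid replicates above about 55%, limit read from the data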;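 also: signal also drops with host cell toxicity which is not excluded here; 0% = plate median of DMSO wells and 100% = zero luminescence signal; higher percent means less beta-gal luminescence so fewer parasites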
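Read-out: Parasite load inhibition, % | Test system: Mouse NIH/3T3 fibroblasts infected with β-gal-expressing T. cruzi Tulahuen C4 | Amount: 5,000 cells/well | Medium: DMEM, 2% fetal bovine serum | Signal: GalScreen β-gal luminescence, detergent lysis, 60 min | Timing: 3 h attach, ≥90 h co-culture | Also added: Tulahuen C4 trypomastigotes, 5000/well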
Lipid droplet: hepatic lipid droplet formation modulation; 240,000 compounds, 0.4% hits; inhibition, % at 6.5 µM; AID 1656; AML12 mouse hepatocytes, oleate lipid droplets, BODIPY imaging;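 active = lipid droplet intensity inhibited by at least 50%, with more than 500 cells counted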
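System: AML12 hepatocytes (mouse). Probe or stimulus: oleic acid at 100 µM to induce lipid droplet formation. Times: overnight treatment with compound plus oleate. Detection: Image-based BODIPY and DAPI two-channel analysis. Evaluation: percent inhibition of filter-corrected integrated lipid droplet intensity per well.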
L major viab: reduces viability of Leishmania major promastigotes; AID 1063; inhibition, % at 10 µM; resazurin fluorescence viability; 200,000 compounds, 9% hits; in the data active = inhibition above about 50%;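 also: promastigotes grown with compound for 44 hours at 28 °C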
Active calls of the source: *.

Cc1ccc(CS(=O)Cc2ccc(C(=O)N3CCN(C4CCCCC4)CC3)o2)cc1 (configuration not stated) was read as MPTP inh -0.3, T cruzi repl 26.3 and Lipid droplet -5.7.
For Cc1ccc(OCCOCCn2ccnc2)c(Br)c1 the results were DTT redox prof 1.4, MPTP inh -4.2, T cruzi repl 36.8 and L major viab 91.5*.
Screening CCN(CCn1cccn1)C(=O)c1ccc2nc(Cc3ccc(OC)cc3)oc2c1 returned MPTP inh -1.4, T cruzi repl -1.2 and Lipid droplet -16.8.
For O=C(c1ccc(S(=O)(=O)N2CCCCCC2)cc1)N(c1ccccn1)C1CCCCC1 the results were DTT redox prof -1.8, MPTP inh -0.1, T cruzi repl 16.5, Lipid droplet 5.7 and L major viab 55.8*.
For CCCn1c(NC(=O)c2ccc(Cl)c(S(=O)(=O)N3CCCC3)c2)nc2ccccc21 the results were DTT redox prof 2.5, MPTP inh 4.2, T cruzi repl 66.1* and L major viab 71.6*.
Screening O=C(NCc1cccs1)C(=O)c1cn(CC(=O)N2CCCC2)c2ccccc12 returned DTT redox prof -0.6, MPTP inh -0.6, Lipid droplet 1.4 and L major viab -3.7.
Screening O=C(CSCc1ccc(Cl)cc1)Nc1ccc(S(=O)(=O)N2CCOCC2)cc1 returned DTT redox prof -0.5, MPTP inh 4.4, T cruzi repl -6.7, Lipid droplet -3.7 and L major viab 87.6*.
`O=S(=O)(c1ccc(Cl)cc1)N1CCCC1c1nc(-c2ccc(Cl)cc2)no1` (configuration not stated) gave DTT redox prof 0.5, MPTP inh 2.2, T cruzi repl 12.9, Lipid droplet -7.0 and L major viab -2.5.
`C=CCc1ccc(OCC(O)CN2CCCCC2)c(OC)c1` (configuration not stated) gave DTT redox prof 1.9, MPTP inh 1.4, T cruzi repl -14.4 and L major viab 77.8*.
`CC(C)(C)N(NC(=O)c1ccccc1)C(=O)c1ccc(C(=O)N(NC(=O)c2ccccc2)C(C)(C)C)cc1` gave DTT redox prof -0.6, MPTP inh -1.1, T cruzi repl -1.4, Lipid droplet 0.7 and L major viab 20.2.
Screening COc1cccc(N2CCN(C(=O)CN(C)S(=O)(=O)c3ccc4c(c3)c(=O)n(C)c(=O)n4C)CC2)c1 returned DTT redox prof -0.6, MPTP inh -2.4, T cruzi repl 14.4, Lipid droplet 10.6 and L major viab 5.2.
Screening COc1cc(CNC2CCCC2)c(Br)cc1OC1CCCC1 returned DTT redox prof 0.5, MPTP inh -1.8, T cruzi repl 30.8, Lipid droplet -1.9 and L major viab 36.9.
For CCOc1ccc(OCC)c(NC(=O)CSCC(=O)O)c1 the results were DTT redox prof 1.5, MPTP inh -0.2, T cruzi repl -19.4 and L major viab -4.8.
`O=C(Cn1c(=O)oc2cc(S(=O)(=O)N3CCCC3)ccc21)NCc1ccc(F)cc1` gave DTT redox prof -1.4, MPTP inh -0.5, T cruzi repl -8.7 and L major viab 98.3*.
`N#Cc1c(Nc2ccccc2)sc(C(=O)c2ccc(F)cc2)c1N` gave DTT redox prof 0.2, MPTP inh 6.2, T cruzi repl 3.6, Lipid droplet 2.4 and L major viab 65.5*.
`CC(C)(C)c1ccc(S(=O)(=O)N2CCN(CCC#N)CC2)cc1` gave DTT redox prof 0.1, MPTP inh -1.5, T cruzi repl 0.8, Lipid droplet -17.8 and L major viab 56.2*.
CCC(C)c1ccc(OCCCCN2CCOCC2)cc1 (configuration not stated) was read as DTT redox prof 0.5, MPTP inh -0.8, T cruzi repl -7.7, Lipid droplet 12.2 and L major viab 97.0*.
Screening Cc1nc2ccccc2n1S(=O)(=O)c1ccc(Br)cc1 returned DTT redox prof -0.1, MPTP inh 4.9, T cruzi repl -4.9, Lipid droplet -0.5 and L major viab 69.8*.
Screening CCOC(=O)C1CCCN(Cc2nc(N)nc(Nc3ccc(Cl)cc3)n2)C1 (configuration not stated) returned DTT redox prof 1.8, MPTP inh -2.0, T cruzi repl -6.6, Lipid droplet -2.4 and L major viab 71.2*.
Screening Cc1ccc(N2CC(C(=O)N3CCC(C(=O)Nc4ccc(Br)cc4)CC3)CC2=O)cc1 (configuration not stated) returned MPTP inh 0.4, T cruzi repl -10.1 and Lipid droplet 5.7.
Screening COC(=O)c1cnn2c(C(F)(F)F)cc(-c3ccc(F)cc3)nc12 returned DTT redox prof -0.6, MPTP inh 1.1, T cruzi repl 3.6 and L major viab -5.9.
`COc1ccc(C(C(=O)NC(C)(C)C)N(CCc2ccccc2)C(=O)CCC(=O)Nc2cc(C)on2)cc1` (configuration not stated) gave MPTP inh 2.0, T cruzi repl 11.0 and Lipid droplet 42.6.
For CC(=O)Nc1ccc(NC(=O)C(Cc2ccccc2)NC(=O)C2CCCCC2)cc1 (configuration not stated) the results were DTT redox prof -0.4, MPTP inh 2.7, T cruzi repl -1.2, Lipid droplet 4.2 and L major viab -0.4.
Screening Cc1cc(N/N=C/c2cccc(F)c2)nc(NCc2ccccc2)n1 returned MPTP inh 21.1, T cruzi repl 22.6 and Lipid droplet -0.6.
`CCOc1ccc2oc(C(=O)N(CCOC)c3c(N)n(CC(C)C)c(=O)[nH]c3=O)c(C)c2c1` gave MPTP inh -1.5.
For Cc1ccsc1/C=N/NC(=O)c1ccccn1 the results were DTT redox prof -0.3, MPTP inh 0.8, T cruzi repl -8.8, Lipid droplet -4.0 and L major viab 59.5*.
For CCc1cccc2c(C(=O)COC(=O)/C=C/c3ccc(O)c(OC)c3)c[nH]c12 the results were DTT redox prof 0.5, MPTP inh 0.9, T cruzi repl -0.4, Lipid droplet 2.1 and L major viab 98.9*.
For O=C(NCc1nc2ccccc2[nH]1)C1=C[C@@H](c2ccccc2)C[C@@H](OCc2ccc(CO)cc2)O1 the results were DTT redox prof -0.2, MPTP inh 1.7, T cruzi repl 9.3, Lipid droplet -1.1 and L major viab 85.2*.
Cc1ccc(S(=O)(=O)c2c(N)n(NC(=O)c3ccco3)c3nc4ccccc4nc23)cc1 was read as DTT redox prof 2.2, MPTP inh 1.5, T cruzi repl 12.5 and L major viab -7.3.
Screening Cc1ccccc1NC(=O)C(=O)NC(C)CCc1ccccc1 (configuration not stated) returned MPTP inh 1.2, T cruzi repl 14.8, Lipid droplet 1.7 and L major viab 33.7.
`Cc1ccc(-c2ccc(/C=C/C(=O)c3ccccc3)o2)cc1` gave DTT redox prof 0.1, MPTP inh 10.0, T cruzi repl 24.9, Lipid droplet -8.5 and L major viab 89.3*.
`Cc1cc(C)n(C(C)CC(=O)Nc2ccc3c(c2)OCO3)n1` (configuration not stated) gave MPTP inh 0.0, T cruzi repl -5.3 and Lipid droplet 2.8.
